L major viab: Leishmania major promastigote growth inhibition, primary screen. Leishmania major promastigotes, resazurin fluorescence viability. inhibition, % at 10 µM. 9% of 200,000 active. AID 1063, 2008;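 also: promastigotes grown with compound for 44 hours at 28 °C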
Rad51 HR inh: human RAD51 strand exchange inhibitors, primary screen, biochemical, fluorescence; hRad51 DNA strand exchange, fluorescence dequenching; inhibition, % at 10 µM; 0.085% of 200,000 active;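 active = inhibition above 40% at the single screening dose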;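 also: 0% = DMSO control wells and 100% = blanks with heterologous ssDNA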
Target sequence (Q06609 whole entry, looked up): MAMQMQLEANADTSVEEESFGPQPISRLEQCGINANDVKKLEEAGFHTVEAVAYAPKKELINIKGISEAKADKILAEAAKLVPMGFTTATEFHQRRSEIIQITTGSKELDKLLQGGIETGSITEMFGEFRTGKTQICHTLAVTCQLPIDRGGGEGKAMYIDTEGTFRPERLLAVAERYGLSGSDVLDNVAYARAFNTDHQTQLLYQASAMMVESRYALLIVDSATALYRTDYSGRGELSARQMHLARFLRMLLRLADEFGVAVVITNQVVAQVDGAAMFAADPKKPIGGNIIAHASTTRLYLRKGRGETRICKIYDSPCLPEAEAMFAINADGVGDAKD
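Material: Human Rad51 nucleoprotein filaments preassembled on unlabelled ssDNA | Also added: Labelled 47-mer dsDNA for strand exchange | Dosing: Single dose, 10 µM final compound | Schedule: 30-min compound preincubation and 15-min exchange, both room temperature | Technique: Fluorescence dequenching at 485/520 nm | Measure: Percent inhibition relative to plate controls and blanks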
Arbovirus inh: antivirals against arbovirus infection, primary screen, cell-based, full library, 10K replicate subset | arbovirus infection cell-based antiviral screen | inhibition, % at 10 µM | 0.37% of 200,000 active; in the data active = inhibition above about 30%
Wee1 degr inh: Wee1 degradation inhibitors, primary screen, cell-based, HeLa, Wee1K328M-luciferase, luminescence. reporter increase, % at 5 µM. HeLa Luc-Wee1K328M stability; 100% = proteasome inhibitor MG132 effect. Wee1-like protein kinase (Homo sapiens), P30291. 1.2% of 220,000 active. AID 1321, 2008;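 active = activation above the mean of all tested compounds plus 3 SD, set per screening run, cut at about 8.8% in these data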;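 also: cells exposed to compound for 20 h before luminescence read; 0% = DMSO alone and 100% = MG132 at 30 µM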
CHOP inh: inhibitors of CHOP promoter induction, primary screen, cell-based, unfolded protein response, luciferase reporter | CHO-K1 CHOP-promoter luciferase, tunicamycin-induced, 15-18 h | inhibition, % at 10 µM | 3.8% of 220,000 active | AID 2732, 2010;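 active = compounds that reduced the stress-induced luciferase reporter signal by more than about 70% of percent inhibition, limit read from the data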;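 also: 0% = tunicamycin plus vehicle and 100% = wells without tunicamycin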
PKD1 kinase inh: inhibitors of human PKD1 kinase, biochemical, fluorescence polarization | PKD1 kinase fluorescence polarization assay | inhibition, % (test concentration not listed) | AID 797, 2007 | 0.056% of 200,000 active
Numbers without * were called inactive; / = no result given. Only some compounds are listed: those with a hit (about 12% of all), similar ones and a draw of the others. Rule as the data show it, unless noted: active = inhibition above about 50%; inactive = the rest.

SMILES	L major viab	Rad51 HR inh	Arbovirus inh	Wee1 degr inh	CHOP inh	PKD1 kinase inh
COC(=O)Sc1nnc(-c2ccc(Br)cc2)o1	-7	0	1	-1	91*	0
Cc1ccc(-c2nnn(CC(=O)Nc3cccc4c3CCCC4)n2)o1	15	0	-12	-2	81*	-9
Cn1c(CN2CCN(C(=O)c3ccccc3)CC2)nc2cc([N+](=O)[O-])ccc21	51*	1	6	-2	18	4
CC(NC(=O)c1ccccc1)C(=O)OCC(=O)N1c2ccccc2Sc2ccccc21 (stereo unspecified)	35	2	-2	-1	-9	-7
CCN(CC)S(=O)(=O)c1ccc(NC(=O)COC(=O)c2ccc(NC(=O)CC#N)cc2)cc1	-1	-24	-4	0	-2	3
CC1=C(C(=O)OCC2CCCO2)C(c2ccncc2)C2=C(CC(C)(C)CC2=O)N1 (stereo unspecified)	-3	3	6	-1	20	-6
CCOc1ccc(OCC)c(S(=O)(=O)NCCOC23CC4CC(CC(C4)C2)C3)c1	78*	11	-3	-2	56	-6
COc1ccc(Nc2ncnc3scc(-c4ccc(OC)cc4)c23)cc1	88*	-1	-8	0	50	-5
COc1cccc(CN2CCN(Cc3nc4c(s3)CCCC4)CC2CCO)c1 (stereo unspecified)	17	-22	3	10*	1	3
CCCn1nnc(NC(=O)c2cccc(OCc3ccccc3)c2)n1	52*	0	-7	-2	27	-4
CCOC(=O)CC(=O)c1cc(OC)c(OC)c(OC)c1	-1	0	-5	-1	2	2
O=C(Nc1ccc(F)cc1)c1nn(-c2ccccc2)c(=O)cc1Cl	98*	-24	-31	0	-73	-3
Cc1occc1C(=O)Nc1nccs1	6	0	4	-1	-14	-5
CCOc1cc(CN2CCN(CCc3ccccc3)C(CCO)C2)ccc1OC (stereo unspecified)	19	-26	-4	-1	14	-2
Cc1ccc(C)c(N=Nc2nc3ccccc3n2C)c1	83*	1	4	4	54	-1
O=C(Nc1nnc(C2CC2)s1)c1cc([N+](=O)[O-])ccc1N1CCCCC1	0	1	5	-2	17	14
COC(=O)c1c(C)[nH]c(C)c1-c1ccc(C)cc1	94*	0	-1	1	12	1
CC(C)c1ccc(-c2c(C#N)c(N)nc(SCC(=O)N3CCCCCC3)c2C#N)cc1	51*	-2	-13	0	47	-1
CC(/C=N/NC(=O)c1cc(-c2ccc(C)o2)[nH]n1)=C\c1ccccc1	-1	-3	-7	0	94*	-2
COc1cc([N+](=O)[O-])cc(/C=N/NC(=O)CSc2ccccn2)c1O	/	22	/	-2	13	/
COc1cccc(C2=CC(=O)CC(c3ccco3)C2)c1 (stereo unspecified)	/	5	/	/	/	/
CC(Cc1cccs1)NC(=O)Nc1ccc(Cl)cc1 (stereo unspecified)	33	/	3	1	65	10
CC(C)C1Oc2cc3oc(=O)ccc3cc2C1=O (stereo unspecified)	12	-7	0	-2	-7	-9
CC(C)(C)c1ccc(-c2noc(CCC(=O)NCc3ccco3)n2)cc1	9	/	8	1	85*	2
Oc1cccc(/C=N/N(Cc2ccccc2)c2ccccc2)c1	8	9	-30	1	56	-8
CCOc1ccc(C2C([N+](=O)[O-])=C(C)N(C)C(=O)N2C)cc1OC (stereo unspecified)	56*	5	-1	0	-3	2

High-throughput results deposited in PubChem by several laboratories.
